Source: PubChem BioAssay
A selection: hits, their analogues and other compounds. The true share with any hit is near 4.1%.
FLuc inh counter = firefly luciferase enzyme inhibitors, primary screen, artefact control for luciferase-based inhibitor screens, biochemical, luminescence, ATPLite; Luciferin 4-monooxygenase (Photinus pyralis), P08659; AID 1006, 2008; 1.5% of 200,000 active; inhibition, % at 10 µM; 10 min;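 active = inhibition above about 50% when tested at 10 µM, limit read from the data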
Target sequence (P08659 whole entry, looked up): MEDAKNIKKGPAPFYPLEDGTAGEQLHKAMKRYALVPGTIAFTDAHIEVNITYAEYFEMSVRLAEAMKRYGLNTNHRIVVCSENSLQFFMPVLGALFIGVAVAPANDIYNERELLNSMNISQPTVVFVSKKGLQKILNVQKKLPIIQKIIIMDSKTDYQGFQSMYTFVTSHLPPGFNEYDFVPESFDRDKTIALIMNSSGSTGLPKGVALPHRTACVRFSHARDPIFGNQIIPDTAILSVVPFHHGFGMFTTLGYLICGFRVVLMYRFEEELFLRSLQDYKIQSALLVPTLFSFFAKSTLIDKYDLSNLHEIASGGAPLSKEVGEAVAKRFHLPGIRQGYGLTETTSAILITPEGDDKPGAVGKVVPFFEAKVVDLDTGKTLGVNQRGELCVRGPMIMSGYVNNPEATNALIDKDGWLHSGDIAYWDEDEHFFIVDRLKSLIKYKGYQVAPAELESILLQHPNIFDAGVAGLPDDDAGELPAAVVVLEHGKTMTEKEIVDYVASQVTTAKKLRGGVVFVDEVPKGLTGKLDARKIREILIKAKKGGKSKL
APP 5'UTR act = activators of APP 5'UTR luciferase reporter, primary screen, SH-SY5Y cells; AID 1276, 2008; SH-SY5Y APP 5'UTR luciferase reporter, luminescence; zero percent = DMSO vehicle wells; activation, % at 2 µM; 1% of 190,000 active;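 active = activation above a set limit, based on mean plus 3 SD of controls, cut at about 140% in these data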
STAT1 activator = STAT1 signaling activators, primary screen, cell-based, HTS, luciferase reporter; activation (% of control), % at 5.5 µM; AID 932, 2007; 2.6% of 200,000 active; NIH 3T3 STAT1-luciferase reporter, IFN-gamma, luminescence; 100% = IFN-gamma alone, no compound;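 active = activation above the screen-wide mean activation plus 3 SD, cut at about 130% in these data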;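 note: raw ratio to IFN-gamma control signal so 100% means no change and 0% no light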
NF-kB neuron act = activators of NF-kB expression in neurons, primary screen, cell-based, HTS; 1.6% of 190,000 active; human neuronal cells, NF-kB reporter expression; stronger effect = higher value; fold change at 12.5 µM; in the data active = fold change above about 3.3
FLuc stim CS = FLuc activators, initial screening, artefact control for FLuc-dependent activation tests, biochemical, ATPlite luminescence. Luciferin 4-monooxygenase (Photinus pyralis), P08659. ATPlite luciferase biochemical, 10 min; 0 = ATP-free wells, 1 = DMSO control. activation factor at 10 µM. 200,000 tested, under 10 active;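 active = luciferase activation factor, scaled between plate controls, of at least 2 with compound at 10 µM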
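Material: Luciferase/luciferin reagent mix; Doses: test compounds dosed from 2 mM stocks in 100% DMSO; Schedule: 10 min incubation after luciferase reagent addition, room temperature; Measured by: luminescence from luciferase reaction; Read-out: luminescence gain marking luciferase activators.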
Starred values were filed as active, the others as inactive; . = no result given.

SMILES	FLuc inh counter	APP 5'UTR act	STAT1 activator	NF-kB neuron act	FLuc stim CS
Cc1ccc(/C=N\Nc2nc3ccc(Cl)cc3[nH]2)o1	26	73	136*	3.7*	0.7
CC(C)OC(=O)CSc1nnnn1-c1ccc2c(c1)OCCO2	0	20	129*	2.1	1
O=C(CSc1nnc(NC(=O)c2ccco2)s1)Nc1ccc2c(c1)OCCO2	55*	16	98	0.98	0.5
CCC(Sc1ncccc1C(=O)OC(C)C)C(=O)N1CCOCC1 (stereo unspecified)	-4	3	102	1.1	1
CC1CCN(CCCCOc2ccc(C(=O)c3ccccc3)cc2)CC1	-5	10	97	0.91	1.1
Nc1ccn(Cc2ccccc2)n1	-4	5	98	1.4	1
N#Cc1nc(-c2ccccc2Cl)oc1NCC1CCCO1 (stereo unspecified)	2	-18	108	0.84	1
Cc1cc(/C=C(/C#N)C(=O)Nc2ccccc2)c(C)n1-c1cccnc1	50*	97	150*	2	0.5
O=C(N/N=C/c1cn(-c2cccs2)nc1-c1ccccc1)c1ccccc1Br	8	19	96	0.61	0.9
COCn1c(-c2ccc(OC)cc2)nc2ccccc21	76*	118	129*	2.7	0.2
S=C(NCCCN1CCOCC1)Nc1ccc(Cl)c(Cl)c1	-7	0	94	1	1.1
COc1cccc2c(=O)c(C(=O)NCc3cccs3)c[nH]c12	16	49	130*	2.4	0.8
CCOC(=O)c1sc(NC(=O)c2ccco2)nc1C	47	.	.	1.4	0.5
CC(=O)NC(=S)Nc1ccc2oc(-c3cc(F)c(F)cc3Cl)nc2c1	-2	170*	115	2.4	1
CC1Cc2ccccc2N1C(=O)c1ccc(N2CCCCC2)c([N+](=O)[O-])c1 (stereo unspecified)	-6	5	104	1.1	1.1
COc1cc(/C=N/Nc2nc(C)nc3c2cnn3-c2ccccc2)ccc1O	0	-50	109	0.5	1
CCNC(=O)COc1cc(C)c(Cl)c(C)c1	-4	8	102	0.91	1
Cc1ccc(N2C(=O)c3ccc(N)cc3C2=O)cc1	26	29	149*	3.5*	0.7
CCn1cc(/C=N/O)c(C)n1	0	-17	98	1.2	1
Cc1c(C(=O)OCCOC(C)C)[nH]c2c1C(=O)CC(c1ccco1)C2 (stereo unspecified)	-4	-96	110	3.5*	1
Cc1ccc(S(=O)(=O)/N=C(/NC(=S)Nc2ccccc2)c2ccccc2)cc1	8	144*	150*	6*	0.9
CCc1nnc(NC(=O)CSc2ccc(-c3nc4ccc(C)cc4[nH]3)cn2)s1	58*	138*	115	2.8	0.4
O=C(Nc1ccccn1)c1ccc([N+](=O)[O-])cc1Cl	4	-2	106	0.99	1
CCCCOC(=O)Nc1ccc(C(=O)OC)cc1	1	59	125	1.9	1
CCOC(=O)c1oc2cc(O)c(CC)cc2c(=O)c1-c1cscn1	2	10	99	1.1	1
SMILES	FLuc inh counter	APP 5'UTR act	STAT1 activator	NF-kB neuron act	FLuc stim CS
N/C(=N\OC(=O)c1ccc(Cl)c(Cl)c1)c1ccccn1	46	140*	131*	4.5*	0.5
Cc1cccc(-n2c(C)cc(C=C3C(=O)c4ccccc4C3=O)c2C)c1	41	6	101	0.71	0.6
COc1ccc(-n2nc3cc(C)c(N)c(Br)c3n2)cc1	41	185*	168*	6.3*	0.6
O=C(c1cc2sccc2n1Cc1ccc(F)cc1)N1CCN(c2nc3ccccc3s2)CC1	-5	-2	89	0.75	1
Cc1nc2nc(-c3ccccc3)cc(=O)n2[nH]1	56*	4	79	1.5	0.4
C/C(CCc1ccco1)=N/NC(=O)CCC(=O)Nc1cccc(Cl)c1	-9	-9	110	2	1.1
CCC(=O)N(Cc1ccco1)c1nc(-c2ccc(OC)cc2)cs1	-6	.	102	1.2	1.1
Cc1cccc(-n2c(SCC(=O)NCc3ccc4c(c3)OCO4)nc3ccccc3c2=O)c1	-10	-4	91	0.74	1.1
